In paper PMC5035790 (Annals of Oncology, 2016):

Test system: patients with advanced solid tumors or non-Hodgkin's lymphoma
Assay: Phase I dose-escalation study: safety, tolerability, MTD, adverse events
Format: in vivo, human
Method in brief: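 Adults with advanced solid tumours (plus NHL and type 2 diabetic expansion cohorts) received a 1-h IV infusion on days 1, 8 and 15 of 28-day cycles over 0.1–1.2 mg/kg. Accelerated titration escalated the dose by 100% per cohort. MTD was the highest dose given to six patients with ≤1 DLT. Fasting was 8 h pre- and 3 h post-start on cycle 1 day 1. AEs were assessed at planned times each cycle and at follow-up.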

COc1c(OCCCN2CCOCC2)ccc2c1N=C(NC(=O)c1cnc(N)nc1)N1CCN=C21 [copanlisib, Copanlisib]
dose-limiting toxicities (DLTs) (0.8 mg/kg dose-escalation cohort): no DLTs | dose modifications caused by drug-related AEs (14 of 57 patients): 25% | Any drug-related AE (NHL expansion, 0.8 mg/kg, n=9): 8 (89) n (%) | Drug-related AEs of grade 3 (NHL expansion, 0.8 mg/kg, n=9): 5 (56) n (%) | Drug-related AEs of grade 4 (NHL expansion, 0.8 mg/kg, n=9): 1 (11) n (%) | Drug-related diarrhea, all grades (NHL expansion, 0.8 mg/kg, n=9): 3 (33) n (%) | Drug-related diarrhea, grade 3 (NHL expansion, 0.8 mg/kg, n=9): 0 n (%) | Drug-related fatigue, all grades (NHL expansion, 0.8 mg/kg, n=9): 3 (33) n (%) | Drug-related fatigue, grade 3 (NHL expansion, 0.8 mg/kg, n=9): 0 n (%) | Drug-related hyperglycemia, all grades (NHL expansion, 0.8 mg/kg, n=9): 8 (89) n (%) | Drug-related hyperglycemia, grade 3 (NHL expansion, 0.8 mg/kg, n=9): 3 (33) n (%) | Drug-related hypertension, all grades (NHL expansion, 0.8 mg/kg, n=9): 3 (33) n (%) | Drug-related hypertension, grade 3 (NHL expansion, 0.8 mg/kg, n=9): 3 (33) n (%) | Drug-related nausea, all grades (NHL expansion, 0.8 mg/kg, n=9): 7 (78) n (%) | Drug-related nausea, grade 3 (NHL expansion, 0.8 mg/kg, n=9): 0 n (%) | Drug-related oral cavity mucositis, all grades (NHL expansion, 0.8 mg/kg, n=9): 3 (33) n (%) | Drug-related oral cavity mucositis, grade 3 (NHL expansion, 0.8 mg/kg, n=9): 0 n (%) | Drug-related rash/desquamation, all grades (NHL expansion, 0.8 mg/kg, n=9): 2 (22) n (%) | Drug-related rash/desquamation, grade 3 (NHL expansion, 0.8 mg/kg, n=9): 1 (11) n (%) | Drug-related vomiting, all grades (NHL expansion, 0.8 mg/kg, n=9): 1 (11) n (%) | Drug-related vomiting, grade 3 (NHL expansion, 0.8 mg/kg, n=9): 0 n (%) | Drug-related hyperglycemia, all grades (all patients, n=57, text): 63% | Drug-related hypertension, all grades (all patients, n=57, text): 21% | Drug-related hypertension, grade 3 (all patients, n=57, text): 14% | diarrhea, all-grade (all patients, n=57, text): 16% | diarrhea, grade ≥3 (all patients, n=57, text): 2% | drug-related rash, grade 3 (all patients, n=57, text): 7% | Drug-related nausea, all grades (all patients, n=57, text, all events grade ≤2): 37% | Any drug-related AE (cohort 1, 0.1 mg/kg, n=1): 1 (100) n (%) | Drug-related AEs of grade 3 (cohort 1, 0.1 mg/kg, n=1): 0 n (%) | Drug-related AEs of grade 4 (cohort 1, 0.1 mg/kg, n=1): 0 n (%) | Drug-related diarrhea, all grades (cohort 1, 0.1 mg/kg, n=1): 0 n (%) | Drug-related diarrhea, grade 3 (cohort 1, 0.1 mg/kg, n=1): 0 n (%) | Drug-related fatigue, all grades (cohort 1, 0.1 mg/kg, n=1): 0 n (%) | Drug-related fatigue, grade 3 (cohort 1, 0.1 mg/kg, n=1): 0 n (%) | Drug-related hyperglycemia, all grades (cohort 1, 0.1 mg/kg, n=1): 0 n (%) | Drug-related hyperglycemia, grade 3 (cohort 1, 0.1 mg/kg, n=1): 0 n (%) | Drug-related hypertension, all grades (cohort 1, 0.1 mg/kg, n=1): 0 n (%) | Drug-related hypertension, grade 3 (cohort 1, 0.1 mg/kg, n=1): 0 n (%) | Drug-related nausea, all grades (cohort 1, 0.1 mg/kg, n=1): 0 n (%) | Drug-related nausea, grade 3 (cohort 1, 0.1 mg/kg, n=1): 0 n (%) | Drug-related oral cavity mucositis, all grades (cohort 1, 0.1 mg/kg, n=1): 0 n (%) | Drug-related oral cavity mucositis, grade 3 (cohort 1, 0.1 mg/kg, n=1): 0 n (%) | Drug-related rash/desquamation, all grades (cohort 1, 0.1 mg/kg, n=1): 0 n (%) | Drug-related rash/desquamation, grade 3 (cohort 1, 0.1 mg/kg, n=1): 0 n (%) | Drug-related vomiting, all grades (cohort 1, 0.1 mg/kg, n=1): 0 n (%) | Drug-related vomiting, grade 3 (cohort 1, 0.1 mg/kg, n=1): 0 n (%) | Any drug-related AE (cohort 2, 0.2 mg/kg, n=3): 3 (100) n (%) | Drug-related AEs of grade 3 (cohort 2, 0.2 mg/kg, n=3): 2 (67) n (%) | Drug-related AEs of grade 4 (cohort 2, 0.2 mg/kg, n=3): 0 n (%) | Drug-related diarrhea, all grades (cohort 2, 0.2 mg/kg, n=3): 2 (67) n (%) | Drug-related diarrhea, grade 3 (cohort 2, 0.2 mg/kg, n=3): 1 (33) n (%) | Drug-related fatigue, all grades (cohort 2, 0.2 mg/kg, n=3): 1 (33) n (%) | Drug-related fatigue, grade 3 (cohort 2, 0.2 mg/kg, n=3): 0 n (%) | Drug-related hyperglycemia, all grades (cohort 2, 0.2 mg/kg, n=3): 1 (33) n (%) | Drug-related hyperglycemia, grade 3 (cohort 2, 0.2 mg/kg, n=3): 0 n (%) | Drug-related hypertension, all grades (cohort 2, 0.2 mg/kg, n=3): 0 n (%) | Drug-related hypertension, grade 3 (cohort 2, 0.2 mg/kg, n=3): 0 n (%) | Drug-related nausea, all grades (cohort 2, 0.2 mg/kg, n=3): 3 (100) n (%) | Drug-related nausea, grade 3 (cohort 2, 0.2 mg/kg, n=3): 0 n (%) | Drug-related oral cavity mucositis, all grades (cohort 2, 0.2 mg/kg, n=3): 1 (33) n (%) | Drug-related oral cavity mucositis, grade 3 (cohort 2, 0.2 mg/kg, n=3): 0 n (%) | Drug-related rash/desquamation, all grades (cohort 2, 0.2 mg/kg, n=3): 0 n (%) | Drug-related rash/desquamation, grade 3 (cohort 2, 0.2 mg/kg, n=3): 0 n (%) | Drug-related vomiting, all grades (cohort 2, 0.2 mg/kg, n=3): 1 (33) n (%) | Drug-related vomiting, grade 3 (cohort 2, 0.2 mg/kg, n=3): 0 n (%) | Any drug-related AE (cohort 3, 0.4 mg/kg, n=3): 2 (67) n (%) | Drug-related AEs of grade 3 (cohort 3, 0.4 mg/kg, n=3): 1 (33) n (%) | Drug-related AEs of grade 4 (cohort 3, 0.4 mg/kg, n=3): 0 n (%) | Drug-related diarrhea, all grades (cohort 3, 0.4 mg/kg, n=3): 0 n (%) | Drug-related diarrhea, grade 3 (cohort 3, 0.4 mg/kg, n=3): 0 n (%) | Drug-related fatigue, all grades (cohort 3, 0.4 mg/kg, n=3): 0 n (%) | Drug-related fatigue, grade 3 (cohort 3, 0.4 mg/kg, n=3): 0 n (%) | Drug-related hyperglycemia, all grades (cohort 3, 0.4 mg/kg, n=3): 1 (33) n (%) | Drug-related hyperglycemia, grade 3 (cohort 3, 0.4 mg/kg, n=3): 0 n (%) | Drug-related hypertension, all grades (cohort 3, 0.4 mg/kg, n=3): 1 (33) n (%) | Drug-related hypertension, grade 3 (cohort 3, 0.4 mg/kg, n=3): 1 (33) n (%) | Drug-related nausea, all grades (cohort 3, 0.4 mg/kg, n=3): 0 n (%) | Drug-related nausea, grade 3 (cohort 3, 0.4 mg/kg, n=3): 0 n (%) | Drug-related oral cavity mucositis, all grades (cohort 3, 0.4 mg/kg, n=3): 0 n (%) | Drug-related oral cavity mucositis, grade 3 (cohort 3, 0.4 mg/kg, n=3): 0 n (%) | Drug-related rash/desquamation, all grades (cohort 3, 0.4 mg/kg, n=3): 0 n (%) | Drug-related rash/desquamation, grade 3 (cohort 3, 0.4 mg/kg, n=3): 0 n (%) | Drug-related vomiting, all grades (cohort 3, 0.4 mg/kg, n=3): 0 n (%) | Drug-related vomiting, grade 3 (cohort 3, 0.4 mg/kg, n=3): 0 n (%) | Any drug-related AE (cohort 4, 0.8 mg/kg, n=7): 7 (100) n (%) | Drug-related AEs of grade 3 (cohort 4, 0.8 mg/kg, n=7): 4 (57) n (%) | Drug-related AEs of grade 4 (cohort 4, 0.8 mg/kg, n=7): 0 n (%) | Drug-related diarrhea, all grades (cohort 4, 0.8 mg/kg, n=7): 1 (14) n (%) | Drug-related diarrhea, grade 3 (cohort 4, 0.8 mg/kg, n=7): 0 n (%) | Drug-related fatigue, all grades (cohort 4, 0.8 mg/kg, n=7): 0 n (%) | Drug-related fatigue, grade 3 (cohort 4, 0.8 mg/kg, n=7): 0 n (%) | Drug-related hyperglycemia, all grades (cohort 4, 0.8 mg/kg, n=7): 7 (100) n (%)
